Assay results published in ChEMBL document CHEMBL1221201, “Extension of Drosophila melanogaster life span with a GPCR peptide inhibitor” (Nat Chem Biol, 2007).
Each block holds one molecule with its values, some of them ahead of it. Active and inactive are the calls of the source. The rule behind the calls is not given here.

Experiments:
[1] = target: T1, G-protein coupled receptor Mth (Drosophila melanogaster, UniProt O97148); test: Binding affinity to Drosophila melanogaster Mth ectodomain
T1 sequence (O97148 whole entry): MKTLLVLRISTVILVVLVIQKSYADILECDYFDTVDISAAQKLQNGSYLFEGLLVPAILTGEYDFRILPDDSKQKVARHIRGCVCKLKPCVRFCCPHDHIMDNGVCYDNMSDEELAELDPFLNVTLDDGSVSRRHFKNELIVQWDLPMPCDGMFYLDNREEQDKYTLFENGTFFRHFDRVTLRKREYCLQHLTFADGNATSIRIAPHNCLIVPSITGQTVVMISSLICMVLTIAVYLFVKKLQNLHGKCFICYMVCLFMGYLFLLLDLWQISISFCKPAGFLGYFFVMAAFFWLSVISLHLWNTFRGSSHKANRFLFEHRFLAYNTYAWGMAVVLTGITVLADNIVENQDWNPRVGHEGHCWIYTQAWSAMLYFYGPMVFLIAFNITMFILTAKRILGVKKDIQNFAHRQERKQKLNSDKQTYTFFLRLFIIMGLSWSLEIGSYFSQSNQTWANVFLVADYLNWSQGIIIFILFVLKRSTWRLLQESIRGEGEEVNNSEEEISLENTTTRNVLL
Outline: (§1)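 Mth ectodomain (His6-tagged, C-terminal biotinylation tag, expressed in baculovirus-infected High 5 cells, biotinylated with BirA) immobilized at ~500 RU. Peptide was injected at the indicated concentrations, 45 μl per injection. Sensorgrams were double-referenced against a negative control flow cell and averaged buffer blanks. Kinetic parameters came from a global fit to a 1:1 bimolecular interaction model.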

Drosophila melanogaster [2] = test: Increase in mean life span of Drosophila melanogaster GAL-4/UAS--[…] transgene insertion line 41.6 at 25 degC; assay type: functional
Outline: (§2)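 da-GAL4-driven UAS–R8-12 insertion line 41.6 male adults were maintained at 25 °C and followed by survival curves. Mean and maximal adult lifespans are the average of two independent trials, with about 90 to 120 flies per curve.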

Drosophila melanogaster [3] = test: Increase in maximal life span of Drosophila melanogaster GAL-4/UAS--[…] transgene insertion line 41.6 at 25 degC; assay type: functional; outline: as §2
[4] = target: T2, G-protein coupled receptor Mth (Drosophila melanogaster) (UniProt O97148); test: Inhibition of Drosophila melanogaster Mth […] transfected into human HEK cells assessed as inhibition of N-Stunted-induced Mth signaling up to 10 uM; assay type: cell-based; settings: HEK293
T2 sequence (whole entry): T1 sequence (O97148 whole entry)
Outline: (§3)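 HEK 293 cells stably expressing Mth-B were plated on Matrigel and loaded with 4 μM Fluo-4 (45 min at room temperature, then 15 min at 37 °C) in HEPES pH 7.5 HBSS buffer with BSA and 2.5 mM probenecid. After baseline readings, antagonist was added, followed by agonist peptide. Calcium fluorescence (ex 494/em 520 nm) was read for ~5 min. Values were background-subtracted and fitted to sigmoidal curves.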

Drosophila melanogaster [5] = test: Increase in life span of Drosophila melanogaster GAL-4/UAS--[…] transgene insertion line 41.2 at 29 degC; assay type: functional
Drosophila melanogaster [6] = test: Increase in maximal life span of Drosophila melanogaster GAL4/UAS--[…] transgene insertion line 41.6 at 29 degC; assay type: functional
Drosophila melanogaster [7] = test: Increase in life span of Drosophila melanogaster GAL-4/UAS--[…] transgene insertion line 11.1 at 29 degC; assay type: functional
[8] = target: T1, G-protein coupled receptor Mth; test: Inhibition of Drosophila melanogaster Mth […] transfected into human HEK cells assessed as inhibition of N-Stunted-induced Mth signaling; assay type: cell-based, HEK293; outline: as §3
[9] = target: T2, G-protein coupled receptor Mth (Drosophila melanogaster); test: Binding affinity to Drosophila melanogaster full-length Mth-GFP transfected into CHO cells at 150 nM by fluorescence microscopy
[10] = Binding affinity to G-protein coupled receptor MthW12S mutant of Drosophila melanogaster 300 nM by fluorescence microscopy
Outline: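 Intrinsic Trp fluorescence with excitation at 295 nm. 300 nM peptide was titrated with Trp-less Mth W120S ectodomain, emission read at 345 nm, in 10 mM KH2PO4 pH 7.2, 150 mM NaCl. Complexes were mixed for 5 min in a stirred cell before reading. KD came from the titration.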

Drosophila melanogaster [11] = test: Increase in mean life span of Drosophila melanogaster GAL4/UAS--[…] transgene insertion line 41.6 at 29 degC; assay type: functional
Drosophila melanogaster [12] = test: Displacement of radiolabeled full-length R8-01 mRNA from Drosophila melanogaster Mth ectodomain up to 150 uM
Outline: (§4)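 35S-methionine-labelled RNA-peptide fusions were RNase-treated and bound to Mth ectodomain immobilized on NeutrAvidin-agarose (~1 mg Mth per ml matrix). For competition, unlabelled peptide at various concentrations was included in the binding buffer during the initial binding step.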

Drosophila melanogaster [13] = test: Displacement of radiolabeled full-length R8-01 mRNA from Drosophila melanogaster Mth ectodomain at 10 uM; outline: as §4
Drosophila melanogaster [14] = test: Displacement of radiolabeled 30-mer synthetic peptide mRNA from Drosophila melanogaster Mth ectodomain at 30 uM; outline: as §4
[15] = target: T2, G-protein coupled receptor Mth (Drosophila melanogaster); test: Binding affinity to Drosophila melanogaster Mth ectodomain transfected in CHO cells up to 5 uM by SPR
[16] = target: T2, G-protein coupled receptor Mth (Drosophila melanogaster); test: Binding affinity to Drosophila melanogaster Mth ectodomain at 100 nM measured by SPR; outline: as §1
Drosophila melanogaster [17] = test: Displacement of radiolabeled full-length R8-04 mRNA from Drosophila melanogaster Mth ectodomain at 10 uM; outline: as §4
[18] = target: T2, G-protein coupled receptor Mth (Drosophila melanogaster); test: Binding affinity to Drosophila melanogaster Mth ectodomain at 300 nM measured by SPR; outline: as §1
[19] = target: T2, G-protein coupled receptor Mth (Drosophila melanogaster); test: Binding affinity to Drosophila melanogaster Mth ectodomain at 900 nM measured by SPR; outline: as §1
[20] = target: T2, G-protein coupled receptor Mth (Drosophila melanogaster); test: Binding affinity to Drosophila melanogaster Mth ectodomain at 1500 nM measured by SPR; outline: as §1

Molecule: H-RLVWIVRSRHFGPRLRMALLGSDRKMW-OH
Kd [1]: 18 nM | Activity (Drosophila melanogaster [2]): 49% | Activity (Drosophila melanogaster [3]): 36% | inhibition [4]: inactive | Activity (Drosophila melanogaster [5]): 31% | Activity (Drosophila melanogaster [6]): 26% | Activity (Drosophila melanogaster [7]): 40% | IC50 [8]: 45 nM | Activity [9]: Active | Kd [10]: 15 nM | Activity (Drosophila melanogaster [11]): 38%

Molecule: H-NVSWGSFPSSWLQRYYLAKRREADVTL-OH
Kd [1]: 31 nM | Activity (Drosophila melanogaster [12]): inactive | Activity (Drosophila melanogaster [13]): 96% | Activity (Drosophila melanogaster [14]): 79%

Molecule: H-RYVWYLRTKHRRSLRLRSACARGSSA-OH
Kd [1]: < 30 nM

Molecule: H-GDDMYRIREFLANYRPIWVMRSNLAQL-OH
Kd [1]: < 30 nM

Results, then the molecule that gave them:

inhibition [4]: inactive
Molecule: CC[C@H](C)[C@H](NC(=O)[C@H](C)NC(=O)[C@H](CCCNC(=N)N)NC(=O)[C@H](CCC(N)=O)NC(=O)[C@@H](NC(=O)[C@H](Cc1c[nH]c2ccccc12)NC(=O)[C@@H](NC(=O)[C@H](C)NC(=O)[C@H](CCCNC(=N)N)NC(=O)[C@@H]1CCCN1C(=O)[C@@H](C)N)C(C)C)[C@@H](C)CC)C(=O)N[C@@H](CCC(N)=O)C(=O)N[C@@H](C)C(=O)N[C@@H](CCSC)C(=O)N[C@@H](Cc1ccccc1)C(=O)N[C@@H](CCCNC(=N)N)C(=O)N[C@@H](CC(C)C)C(=O)N[C@@H](C)C(=O)N[C@@H](CO)C(=O)N[C@@H](CCCNC(=N)N)C(=O)N[C@@H](CCC(N)=O)C(=O)N[C@@H](CCC(=O)O)C(=O)N[C@@H](CO)C(=O)N[C@@H](CCCCN)C(=O)N[C@@H](C)C(=O)N[C@@H](Cc1ccccc1)C(=O)N[C@@H](CC(N)=O)C(=O)O

Kd [1]: 18 nM | IC50 [8]: 115 nM
Molecule: CC[C@H](C)[C@H](NC(=O)[C@H](C)NC(=O)[C@H](CCCNC(=N)N)NC(=O)[C@H](CCC(N)=O)NC(=O)[C@@H](NC(=O)[C@H](Cc1c[nH]c2ccccc12)NC(=O)[C@@H](NC(=O)[C@H](C)NC(=O)[C@H](CCCNC(=N)N)NC(=O)[C@@H]1CCCN1C(=O)[C@H](C)N)C(C)C)[C@@H](C)CC)C(=O)N[C@@H](CCC(N)=O)C(=O)N[C@@H](C)C(=O)N[C@@H](CCSC)C(=O)N[C@@H](Cc1ccccc1)C(=O)N[C@@H](CCCNC(=N)N)C(=O)N[C@@H](CC(C)C)C(=O)N[C@@H](C)C(=O)N[C@@H](CO)C(=O)N[C@@H](CCCNC(=N)N)C(=O)N[C@@H](CCC(N)=O)C(=O)N[C@@H](CCC(=O)O)C(=O)N[C@@H](CO)C(=O)N[C@@H](CCCCN)C(=O)N[C@@H](C)C(=O)N[C@@H](Cc1ccccc1)C(=O)N[C@@H](CC(N)=O)C(=O)O

Activity [15]: inactive
Molecule: H-MAPRAVWIQAAIQAMFRLA-OH

Kd [1]: 326 nM | Activity [16]: Active | Activity (Drosophila melanogaster [17]): 94% | Activity [18]: Active | Activity [19]: Active | Activity [20]: Active
Molecule: H-VRIGYTSKPGGMNPGNSYTMSIIRMLI-OH

Activity [15]: inactive
Molecule: H-MAPRAVAIQRAIQAMFRLAGY-OH
